In ChEMBL document CHEMBL1909507, “Substituted phenyl 4-(2-oxoimidazolidin-1-yl)benzenesulfonamides as antimitotics. Antiproliferative, antiangiogenic and antitumoral activity, and quantitative structure-activity relationships” (Eur J Med Chem, 2011):
Calls of active or inactive are those of the source. No cut-off for these calls is given here.

Experiments:
MCF7 = assay: Antiproliferative activity against human MCF7 cells after 48 hrs by SRB assay; assay type: functional, cell-based; details: MCF7, 48 h
Method in brief: (§1)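 Adherent cells were seeded per line (e.g. HT-29 5000, M21 3500, MCF7 7500, CHO and CHO-VV 3-2 and CHO-TAX 5-6 1000 cells/well) and grown 24 h at 37 °C, 5% CO₂. DMSO-solubilized drug was diluted in medium and added at 1000–0.98 nM for 48 h. Cells were fixed with cold 10% TCA and stained with 0.1% sulforhodamine B, with absorbance read at 530–565 nm.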

[1] = Antiproliferative activity against mouse P388D1 after 48 hrs by SRB assay; details: P388D1, 48 h
M21 [2] = assay: Disruption of cytoskeleton microtubule structure of human M21 cells at 5 times IC50 after 16 hrs by indirect immunofluorescence assay; assay type: functional, cell-based
Method in brief: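 Cells were fixed in 3.7% formaldehyde, permeabilized with saponin, and stained with anti-β-tubulin TUB 2.1, Alexa-488 anti-mouse secondary and DAPI. Fluorescence microscopy was used for imaging.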

CHO-VV 3-2 [3] = assay: Antiproliferative activity against colchicine and vinblastine-resistant CHO-VV 3-2 cells after 48 hrs by SRB assay; assay type: functional, cell-based; details: Cricetulus griseus, CHO-VV 3-2, 48 h; method in brief: as §1
MDA-MB-231 [4] = assay: Displacement of N,N'-ethylenebis(iodoacetamide) from beta-tubulin colchicine-binding site in human MDA-MB-231 cells at 1000 times IC50 preincubated for 2 hrs before N,N'-ethylenebis(iodoacetamide) addition measured after 1.5 hrs by chemiluminescence assay; assay type: cell-based
Method in brief: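 EBI (100, final) was added for 1.5 h at 37 °C with drug present; control was 0.5% DMSO. Sonicated lysates (20 µg protein) were run on 10% SDS-PAGE and blotted with anti-β-tubulin TUB 2.1. The β-tubulin–EBI adduct was scored by ECL.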

K562 = assay: Antiproliferative activity against human K562 after 48 hrs by SRB assay; assay type: functional, cell-based; details: K562, 48 h
M21 [5] = assay: Cell cycle arrest in human M21 cells assessed as accumulation at G0/G1 phase at 5 times IC50 after 24 hrs using propidium iodide staining by flow cytometric analysis (reference value: 61%); assay type: functional
Method in brief: (§2)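 Cells were trypsinized, fixed in ice-cold ethanol, treated with RNase, and stained with propidium iodide (1 mg/mL stock) for 1 h on ice. Cell-cycle distribution was measured by flow cytometry.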

[6] = Antiproliferative activity against mouse B16F0 after 48 hrs by SRB assay
M21 [7] = assay: Cell cycle arrest in human M21 cells assessed as accumulation at G2/M phase at 5 times IC50 after 24 hrs using propidium iodide staining by flow cytometric analysis (reference value: 9%); assay type: functional; method in brief: as §2
CHO-TAX 5-6 [8] = assay: Antiproliferative activity against paclitaxel-resistant CHO-TAX 5-6 cells after 48 hrs by SRB assay; assay type: functional, cell-based; details: Cricetulus griseus, CHO-TAX 5-6, 48 h; method in brief: as §1
CHO-TAX 5-6 [9] = assay: Ratio of IC50 for paclitaxel-resistant CHO-TAX 5-6 cells to IC50 for CHO cells; assay type: functional, Cricetulus griseus
Method in brief: (§3)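 Each ratio is the IC50 in the resistant line divided by the IC50 in its parental line (CHO for CHO-TAX 5-6 and CHO-VV 3-2; CEM for CEM-VLB).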

[10] = Toxicity against fertilized chicken embryo assessed as mortality at 3 ug, iv by CAM assay; assay type: organism-based, Gallus gallus; details: in vivo, read-out: Activity
Method in brief: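 HT-1080 fibrosarcoma cells (3.5 × 10⁵ cells/egg) grafted onto the chorioallantoic membrane of fertilized chicken eggs (10 days preincubation). On day 11, drug in DMSO diluted into excipient (ethanol:cremophor:PBS 6.25:6.25:87.5) given iv at 3 µg per egg. Chick mortality recorded over 7-day tumor growth period. Untreated eggs as negative controls and for normalization. Cumulative results from two independent experiments, 10–12 eggs each.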

HT-1080 [11] = assay: Antitumor activity against human HT1080 cells xenografted in chicken chorioallantoic membrane assessed as inhibition of tumor growth at 3 ug, iv measured on day 17 by CAM assay; assay type: functional
Method in brief: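 Fertilized chicken eggs were incubated 10 days, then 3.5 × 10⁵ HT-1080 cells/egg were applied to the exposed chorioallantoic membrane. On day 11, drug was given iv in DMSO diluted in excipient (ethanol:cremophor:PBS 6.25:6.25:87.5). Read-out was tumor wet weight as % of untreated eggs, plus chick mortality. Data were pooled from two independent experiments of 10–12 eggs each.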

CHO = assay: Antiproliferative activity against Chinese hamster CHO after 48 hrs by SRB assay; details: Cricetulus griseus
M21 [12] = assay: Cell cycle arrest in human M21 cells assessed as accumulation at S phase at 5 times IC50 after 24 hrs using propidium iodide staining by flow cytometric analysis (reference value: 30%); assay type: functional; method in brief: as §2
MDA-MB-231 [13] = assay: Antiproliferative activity against human MDA-MB-231 after 48 hrs by SRB assay; assay type: functional, cell-based; details: MDA-MB-231, 48 h
M21 [14] = assay: Antiproliferative activity against human M21 cells after 48 hrs by SRB assay; assay type: functional, cell-based; details: M21, 48 h; method in brief: as §1
DU-145 = assay: Antiproliferative activity against human DU145 after 48 hrs by SRB assay; assay type: functional, cell-based; details: DU-145, 48 h
L1210 = assay: Antiproliferative activity against mouse L1210 after 48 hrs by SRB assay; assay type: functional, cell-based; details: L1210, 48 h
CCRF-CEM [15] = assay: Ratio of IC50 for human multidrug-resistant CEM/VLB cells to IC50 for human CEM cells; assay type: functional; method in brief: as §3
HT-1080 [16] = assay: Antiproliferative activity against human HT1080 after 48 hrs by SRB assay; assay type: functional, cell-based; details: HT-1080, 48 h; method in brief: as §1
CHO-VV 3-2 [17] = assay: Ratio of IC50 for colchicine and vinblastine-resistant CHO-VV 3-2 cells to IC50 for CHO cells; assay type: functional, Cricetulus griseus; method in brief: as §3
SK-OV-3 = assay: Antiproliferative activity against human SKOV3 after 48 hrs by SRB assay; assay type: functional, cell-based; details: SK-OV-3, 48 h; method in brief: as §1
CCRF-CEM [18] = assay: Antiproliferative activity against human CEM after 48 hrs by SRB assay; assay type: functional, cell-based
HT-29 = assay: Antiproliferative activity against human HT-29 cells after 48 hrs by SRB assay; assay type: functional, cell-based; details: HT-29, 48 h; method in brief: as §1
[19] = Antiproliferative activity against human multidrug-resistant CEM/VLB cells after 48 hrs by SRB assay; assay type: functional

SMILES | IC50 (MCF7) [nM] | IC50 [1] [nM] | Activity (M21 [2]) | IC50 (CHO-VV 3-2 [3]) [nM] | Activity (MDA-MB-231 [4]) | IC50 (K562) [nM] | Activity (M21 [5]) [%] | IC50 [6] [nM] | Activity (M21 [7]) [%] | IC50 (CHO-TAX 5-6 [8]) [nM] | Ratio IC50 (CHO-TAX 5-6 [9]) | mortality [10] [%] | IC50 (CHO) [nM] | Activity (M21 [12]) [%] | IC50 (MDA-MB-231 [13]) [nM] | IC50 (M21 [14]) [nM] | IC50 (DU-145) [nM] | IC50 (L1210) [nM] | Ratio IC50 (CCRF-CEM [15]) | IC50 (HT-1080 [16]) [nM] | further results
COc1cc(NS(=O)(=O)c2ccc(N3CCNC3=O)cc2)cc(OC)c1OC | 18 | 38 | Active | > 250 | Active | 19 | 12 | 58 | 74 | 170 | 0.89 | 40 | 190 | 12 | 45 | 13 | 51 | 21 | >11 | 17 | growth inhibition (GI) (HT-1080 [11]): 25%; Ratio IC50 (CHO-VV 3-2 [17]): >1.3; IC50 (SK-OV-3): 22 nM; IC50 (CCRF-CEM [18]): 23 nM; IC50 (HT-29): 21 nM; IC50 [19]: > 250 nM
O=C1NCCN1c1ccc(S(=O)(=O)Nc2ccc3[nH]ccc3c2)cc1 | 170 | 520 | Active | 1860 | Active | 340 | 27 | 770 | 51 | 640 | 0.49 | 8 | 1310 | 22 | 3600 | 87 | 1370 | 260 | 12 | 230 | inhibition (HT-1080 [11]): inactive; Ratio IC50 (CHO-VV 3-2 [17]): 1.4; IC50 (SK-OV-3): 280 nM; IC50 (CCRF-CEM [18]): 410 nM; IC50 (HT-29): 130 nM; IC50 [19]: 4840 nM
Cc1ccc(C)c(NS(=O)(=O)c2ccc(N3CCNC3=O)cc2)c1 | 48 | 79 | Active | 110 | Active | 72 | 1 | 86 | 79 | 54 | 0.7 | 27 | 77 | 20 | 110 | 27 | 1610 | 81 | 1.6 | 65 | inhibition (HT-1080 [11]): inactive; Ratio IC50 (CHO-VV 3-2 [17]): 1.4; IC50 (SK-OV-3): 72 nM; IC50 (CCRF-CEM [18]): 74 nM; IC50 (HT-29): 46 nM; IC50 [19]: 120 nM
COc1cccc(NS(=O)(=O)c2ccc(N3CCNC3=O)cc2)c1 | 120 | 250 | Active | 450 | Active | 230 | 10 | 370 | 61 | 200 | 0.61 | 16 | 330 | 29 | 730 | 65 | 650 | 240 | 2.7 | 200 | growth inhibition (GI) (HT-1080 [11]): 41%; Ratio IC50 (CHO-VV 3-2 [17]): 1.4; IC50 (SK-OV-3): 240 nM; IC50 (CCRF-CEM [18]): 260 nM; IC50 (HT-29): 120 nM; IC50 [19]: 700 nM
